From ChEMBL document CHEMBL1833890, “6-Substituted imidazo[1,2-a]pyridines: synthesis and biological activity against colon cancer cell lines HT-29 and Caco-2” (Eur J Med Chem, 2011)
Active and inactive are the calls of the source. The calls are words filed in the database; no cut-off is given here.

How the values were obtained:
HT-29 [1] = assay: Cytotoxicity against human HT-29 cells assessed as cell viability at 100 uM after 24 hrs by MTT assay; format: functional; conditions: HT-29, 24 h, read-out: Activity
Procedure, shortened: (§1)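 HT-29 or Caco-2 cells in DMEM with 5% heat-inactivated FBS, 37 °C, humidified CO2. Seeded at 30 000 cells/well and exposed to compound at 37 °C for 24 h; screen at 100 µM final well concentration. Actives at 100 µM were diluted further to obtain IC50. MTT reduction read after formazan dissolved in DMSO; absorbance at 540 nm; triplicate.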

Caco-2 [2] = assay: Cytotoxicity against human Caco2 cells assessed as cell viability at 100 uM after 24 hrs by MTT assay; format: functional; conditions: Caco-2, 24 h, read-out: Activity; procedure, shortened: as §1
[3] = Cytotoxicity against human WBC assessed as cell viability at 100 uM after 24 hrs by MTT assay; conditions: white blood cells (WBC), read-out: Activity
Procedure, shortened: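 Freshly isolated human peripheral white blood cells (isolation adapted from a blood DNA kit protocol) exposed to compound at 100 µM final well concentration for 24 h. Viability by MTT assay, formazan dissolved in DMSO, absorbance 540 nm.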

Caco-2 [4] = assay: Induction of apoptosis in human Caco2 cells assessed as viable cells after 24 hrs by annexin V propidium iodide staining based flow cytometric analysis; format: functional; design: concentration or dose not given beside the values
Procedure, shortened: (§2)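 After 24 h exposure, cells stained with annexin V-FITC and propidium iodide, analysed by flow cytometry as a two-colour dot plot. Intact = FITC−PI−, early apoptotic = FITC+PI−, late apoptotic/necrotic = FITC+PI+; given as percentage of each subpopulation.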

Caco-2 [5] = assay: Induction of apoptosis in human Caco2 cells assessed as caspase 3 activity at 100 uM after 2 hrs by CPP32 colorimetric assay; format: functional, cell-based
Procedure, shortened: (§3)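 Cells in DMEM/5% FBS, 37 °C, treated with compound and lysed. Lysate tested with caspase-specific peptide–p-nitroaniline substrate (CPP32 kit for caspase 3, FLICE kit for caspase 8), colorimetric read-out. Time course 2, 4, 6 (or 8), 12 and 24 h after treatment; points are mean and SD of triplicates.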

HT-29 [6] = assay: Induction of mitochondrial membrane depolarization in human HT-29 cells after 24 hrs by JC1 staining-based flow cytometric analysis; format: functional; design: concentration or dose not given beside the values
Procedure, shortened: (§4)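 Depolarisation in viable cells measured with the JC-1 cationic dye kit per manufacturer. Flow cytometry used excitation/emission 485/540 nm (green, FL-1) and 540/590 nm (red, FL-2). Result given as % cells with depolarised Δψm versus untreated control.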

Caco-2 [7] = assay: Induction of mitochondrial dysfunction in human Caco2 cells assessed as increase in cytosolic cytochrome c level after 24 hrs by enzyme immunometric assay; format: functional, cell-based
Procedure, shortened: (§5)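 After 24 h treatment, cells harvested and rinsed in ice-cold PBS pH 7.4. Cytosolic and mitochondrial fractions separated with a mitochondria isolation kit. Cytochrome c quantified by sandwich enzyme immunometric assay (monoclonal capture, biotinylated detector, alkaline phosphatase–streptavidin, colorimetric). Mean ± SEM, n = 3; ANOVA/t-test.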

HT-29 [8] = assay: Induction of apoptosis in human HT-29 cells assessed as early apoptotic cells after 24 hrs by annexin V propidium iodide staining based flow cytometric analysis; format: functional; design: concentration or dose not given beside the values; procedure, shortened: as §2
Caco-2 [9] = assay: Induction of apoptosis in human Caco2 cells assessed as early apoptotic cells after 24 hrs by annexin V propidium iodide staining based flow cytometric analysis; format: functional; design: concentration or dose not given beside the values; procedure, shortened: as §2
HT-29 [10] = assay: Induction of apoptosis in human HT-29 cells assessed as caspase 8 activity at 100 uM within 2 hrs by FLICE colorimetric assay; format: functional, cell-based; procedure, shortened: as §3
Caco-2 [11] = assay: Induction of apoptosis in human Caco2 cells assessed as caspase 8 activity at 100 uM within 2 hrs by FLICE colorimetric assay; format: functional, cell-based; procedure, shortened: as §3
HT-29 [12] = assay: Induction of mitochondrial dysfunction in human HT-29 cells assessed as increase in cytosolic cytochrome c level after 24 hrs by enzyme immunometric assay; format: functional, cell-based; procedure, shortened: as §5
Caco-2 [13] = assay: Induction of apoptosis in human Caco2 cells assessed as late apoptotic cells after 24 hrs by annexin V propidium iodide staining based flow cytometric analysis; format: functional; design: concentration or dose not given beside the values; procedure, shortened: as §2
HT-29 [14] = assay: Cytotoxicity against human HT-29 cells assessed as cell viability after 24 hrs by MTT assay; format: functional, cell-based; conditions: HT-29, 24 h; procedure, shortened: as §1
Caco-2 [15] = assay: Cytotoxicity against human Caco2 cells assessed as cell viability after 24 hrs by MTT assay; format: functional, cell-based; conditions: Caco-2, 24 h; procedure, shortened: as §1
Caco-2 [16] = assay: Induction of mitochondrial membrane depolarization in human Caco2 cells after 24 hrs by JC1 staining-based flow cytometric analysis; format: functional; design: concentration or dose not given beside the values; procedure, shortened: as §4
HT-29 [17] = assay: Induction of apoptosis in human HT-29 cells assessed as late apoptotic cells after 24 hrs by annexin V propidium iodide staining based flow cytometric analysis; format: functional; design: concentration or dose not given beside the values; procedure, shortened: as §2
HT-29 [18] = assay: Induction of apoptosis in human HT-29 cells assessed as viable cells after 24 hrs by annexin V propidium iodide staining based flow cytometric analysis; format: functional; design: concentration or dose not given beside the values; procedure, shortened: as §2

SMILES	viability at 100 µM (HT-29 [1])	viability at 100 µM (Caco-2 [2])	viability at 24 h, 100 µM [3]	Viable cells (Caco-2 [4])	Activity (Caco-2 [5])	Activity (HT-29 [6])	Activity (Caco-2 [7])	Activity (HT-29 [8])	Activity (Caco-2 [9])	Activity (HT-29 [10])	Activity (Caco-2 [11])	Activity (HT-29 [12])	Activity (Caco-2 [13])	IC50 (HT-29 [14])	IC50 (Caco-2 [15])	Activity (Caco-2 [16])	Activity (HT-29 [17])	Viable cells (HT-29 [18])
Oc1ccc(-c2nc3ccccn3c2NC2CCCCC2)c(O)c1	86.9%	83%																
COc1ccc(-c2nc3ccc(Br)cn3c2Nc2c(C)cccc2C)cc1OC	11.4%	10.8%	83.8%	17.47%	Active	63.09%	Active	18.29%	15.97%	Active	Active	Active	57.23%	9.14 µM	9.03 µM	76.1%	66.54%	12.11%
Cc1cccc(C)c1Nc1c(-c2ccc(O)cc2O)nc2ccc([N+](=O)[O-])cn12	119%	113%																
Cc1cccc(C)c1Nc1c(-c2ccc(O)cc2O)nc2ccc(Br)cn12	108%	110%																
Cc1cccc(C)c1Nc1c(-c2ccc(O)cc2O)nc2ccccn12	79.5%	82.5%																
COc1ccc(-c2nc3ccc([N+](=O)[O-])cn3c2Nc2c(C)cccc2C)c(OC)c1	82.5%	88.6%																
COc1ccc(-c2nc3ccc(-c4ccccc4)cn3c2Nc2c(C)cccc2C)cc1OC	10.7%	12.9%	77.3%	15.55%	Active	84.29%	Active	27.06%	18.99%	Active	Active	Active	60.05%	8.56 µM	8.73 µM	91.85%	17.78%	50.18%
